The text below walks through data of ChEMBL document CHEMBL5150021, “Identification of 5-(Aryl/Heteroaryl)amino-4-quinolones as Potent Membrane-Disrupting Agents to Combat Antibiotic-Resistant Gram-Positive Bacteria” (J Med Chem, 2022).

The structures appear in SMILES notation. Converted amounts (≈) assume the structure as drawn.

For assay [1], the system named is Staphylococcus aureus. The assay can be described thus: Antibacterial activity against methicillin resistant Staphylococcus aureus FPR3757 assessed as inhibition of bacterial growth incubated for 24 hrs by CLSI based method. It counts as functional. The following applies: read-out: MIC100. In outline:
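It was mixed 1:1 with twofold serial compound dilutions and incubated stationary at 37 °C for 24 h. MIC was the lowest concentration giving complete inhibition of observable growth, with an oxacillin control.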

For assay [2], the system named is Staphylococcus aureus. The assay can be described thus: Antibacterial activity against methicillin resistant Staphylococcus aureus assessed as inhibition of bacterial growth incubated for 15 hrs by CLSI based broth microdilution method. It counts as functional. For orientation: Broth dilution looks for growth in wells or tubes with falling amounts of substance.

Take `Oc1cc(C(F)(F)F)nc2c(OC(F)(F)F)cccc12`: the MIC in the assay with Staphylococcus aureus [1] is 5 µg/mL (≈ 16.8 µM); in the assay on Staphylococcus aureus [2] it was 8 µg/mL (≈ 26.9 µM).
